# Laboratory results reported in PMC12594766 (Nature Communications, 2025).
# Key:
# S. aureus USA300 (MRSA) = assay: MIC against multidrug-resistant strain; assay type: cell-based; conditions: Staphylococcus aureus
# Summary of the method: (§1)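 Broth microdilution in non-cation-adjusted Mueller-Hinton broth. Bacteria were subcultured to OD 0.2–0.3 (about 10^8 CFU/mL), then diluted to about 10^5 CFU/mL final. Test compound stock was in DI water. Twofold dilutions gave 512 to 1 µg/mL final. Plates were incubated 18-20 h at 37 °C and read at OD600.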
# S. aureus USA300 (LAC) = assay: MIC against multidrug-resistant strain; assay type: cell-based; conditions: Staphylococcus aureus
# Summary of the method: as §1
# S. aureus BAA39 (MRSA) = assay: MIC against multidrug-resistant strain; assay type: cell-based; conditions: Staphylococcus aureus
# Summary of the method: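 Broth microdilution in non-cation-adjusted Mueller-Hinton broth. Bacteria were subcultured to OD 0.2–0.3 (about 10^8 CFU/mL) and diluted to give about 10^5 CFU/mL in wells. The test compound stock was in DI water, serially diluted twofold to final 512–1 µg/mL. Plates were incubated at 37 °C for 18–20 h and read at OD600.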
# P. aeruginosa PAO1 [1] = assay: Murine lung infection model; assay type: in vivo, balb/c mice; conditions: 10 mg/kg intranasal at 2, 8, 26 h
# Summary of the method: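 Infection was intranasal with P. aeruginosa PAO1 (10^4 CFU/mL inoculum). PBS, test compound or imipenem was given intranasally at 10 mg/kg at 2, 8 and 26 h post-infection (n = 6). Lungs were homogenised at 38 h for CFU. Survival was followed for up to 7 days.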
# P. aeruginosa PAO1 [2] = assay: Resistance frequency determination; assay type: cell-based; conditions: 10× MIC
# K. pneumoniae KPNR [3] = assay: Murine neutropenic thigh infection model; assay type: in vivo, balb/c mice; conditions: 2 doses of 15 mg/kg s.c. at 2, 6 h, 26 h
# Summary of the method: (§2)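 Infection was intramuscular into the right thigh: P. aeruginosa BAA-2797 at 10^5, K. pneumoniae KPNR at 10^6, or MRSA at 10^5 CFU/mL. PBS, test compound or imipenem was given s.c. at 15 mg/kg at 2 and 6 h (n = 6). Thighs were homogenised at 26 h for CFU.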
# P. aeruginosa BAA-2797 [4] = assay: Murine systemic; assay type: in vivo, balb/c mice; conditions: P. aeruginosa BAA-2797 peritonitis; single dose 10 mg/kg i.p. at 2 h; n = 6
# Summary of the method: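 Female BALB/c mice, 7–8 weeks, were infected i.p. with P. aeruginosa BAA-2797 (10^6 CFU/mL) in PBS containing 5% mucin. At 2 h post-infection they received a single i.p. dose of PBS, test compound (10 mg/kg) or imipenem (10 mg/kg), n = 6. Survival was monitored for up to 7 days.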
# K. pneumoniae KPNR [5] = assay: MIC against multidrug-resistant strain; assay type: cell-based; conditions: Klebsiella pneumoniae
# P. aeruginosa BAA-2797 [6] = assay: Murine neutropenic thigh infection model; assay type: in vivo, balb/c mice; conditions: 2 doses of 15 mg/kg s.c. at 2, 6 h, 26 h
# Summary of the method: as §2
# [7] = conventional antibiotics, literature values; cited from earlier work
# MRSA = assay: Murine neutropenic thigh infection model; assay type: in vivo, balb/c mice; conditions: 2 doses of 15 mg/kg s.c. at 2, 6 h, 26 h
# Summary of the method: as §2
structure (smiles),measurement,setting,value
"O=C(O)c1cn(C2CC2)c2cc(N3CCNCC3)c(F)cc2c1=O [CIP, ciprofloxacin]",MIC,S. aureus USA300 (MRSA),< 1 µg/mL
same,MIC,S. aureus USA300 (LAC),8 µg/mL
same,MIC,S. aureus BAA39 (MRSA),4 µg/mL
"C[C@@H](O)[C@H]1C(=O)N2C(C(=O)O)=C(SCCN=CN)C[C@H]12 [IMP, imipenem]",reduction of bacterial burden in lung tissues,"P. aeruginosa PAO1 [1]; P. aeruginosa PAO1, 38 h",4.7 log10
same,survival (mice rescued),"P. aeruginosa PAO1 [1]; P. aeruginosa PAO1 lung infection, n = 6",5 out of 6
same,MIC,S. aureus USA300 (MRSA),< 1 µg/mL
same,MIC,S. aureus USA300 (LAC),< 1 µg/mL
same,selection of resistant escape mutants,P. aeruginosa PAO1 [2],resistant strains developed
same,CFU reduction in thigh vs PBS (-),K. pneumoniae KPNR [3],1.4 log10
same,survival (mice rescued),P. aeruginosa BAA-2797 [4],succumbed to the infection
same,MIC,K. pneumoniae KPNR [5],4 µg/mL
same,CFU reduction in thigh vs PBS (-),P. aeruginosa BAA-2797 [6],0.1 log10
same,half-life (T1/2),[7],12 min
same,MIC,S. aureus BAA39 (MRSA),< 1 µg/mL
"CN[C@H](CC(C)C)C(=O)N[C@H]1C(=O)N[C@@H](CC(N)=O)C(=O)N[C@H]2C(=O)N[C@H]3C(=O)N[C@H](C(=O)N[C@H](C(=O)O)c4cc(O)cc(O)c4-c4cc3ccc4O)[C@H](O)c3ccc(c(Cl)c3)Oc3cc2cc(c3O[C@@H]2O[C@H](CO)[C@@H](O)[C@H](O)[C@H]2O[C@H]2C[C@](C)(N)[C@H](O)[C@H](C)O2)Oc2ccc(cc2Cl)[C@H]1O [VAN, vancomycin]",MIC,S. aureus USA300 (MRSA),< 1 µg/mL
same,MIC,S. aureus USA300 (LAC),< 1 µg/mL
same,CFU reduction in thigh vs PBS (-),MRSA,2.3 log10
same,MIC,S. aureus BAA39 (MRSA),1 µg/mL
C[C@@H](O)[C@H]1C(=O)N2C(C(=O)O)=C(S[C@@H]3CN[C@H](C(=O)N(C)C)C3)[C@H](C)[C@H]12 [meropenem],half-life (T1/2),[7],6 min
